Reference: ChEMBL document CHEMBL2169850, “3,6-bis(3-alkylguanidino)acridines as DNA-intercalating antitumor agents” (Eur J Med Chem, 2012)
Calls of active or inactive are those of the source. The rule behind the calls is not given here.

Columns and labels:
HL-60 [1] = test: Cell cycle arrest in human HL60 cells assessed as accumulation at G1 phase at 5 uM incubated for 48 hrs by flow cytometry (reference value: 38.29 +/- 0.22%); type: functional
HL-60 [2] = test: Cell cycle arrest in human HL60 cells assessed as accumulation at S phase at 25 uM incubated for 48 hrs by flow cytometry (reference value: 45.29 +/- 1.23%); type: functional
[3] = target: T1, DNA topoisomerase 1 (Homo sapiens) (UniProt P11387); test: Inhibition of human topoisomerase 1 assessed as reduction in pBR322 DNA relaxation of relaxation at 60 uM by DNA unwinding assay
T1 sequence (whole entry): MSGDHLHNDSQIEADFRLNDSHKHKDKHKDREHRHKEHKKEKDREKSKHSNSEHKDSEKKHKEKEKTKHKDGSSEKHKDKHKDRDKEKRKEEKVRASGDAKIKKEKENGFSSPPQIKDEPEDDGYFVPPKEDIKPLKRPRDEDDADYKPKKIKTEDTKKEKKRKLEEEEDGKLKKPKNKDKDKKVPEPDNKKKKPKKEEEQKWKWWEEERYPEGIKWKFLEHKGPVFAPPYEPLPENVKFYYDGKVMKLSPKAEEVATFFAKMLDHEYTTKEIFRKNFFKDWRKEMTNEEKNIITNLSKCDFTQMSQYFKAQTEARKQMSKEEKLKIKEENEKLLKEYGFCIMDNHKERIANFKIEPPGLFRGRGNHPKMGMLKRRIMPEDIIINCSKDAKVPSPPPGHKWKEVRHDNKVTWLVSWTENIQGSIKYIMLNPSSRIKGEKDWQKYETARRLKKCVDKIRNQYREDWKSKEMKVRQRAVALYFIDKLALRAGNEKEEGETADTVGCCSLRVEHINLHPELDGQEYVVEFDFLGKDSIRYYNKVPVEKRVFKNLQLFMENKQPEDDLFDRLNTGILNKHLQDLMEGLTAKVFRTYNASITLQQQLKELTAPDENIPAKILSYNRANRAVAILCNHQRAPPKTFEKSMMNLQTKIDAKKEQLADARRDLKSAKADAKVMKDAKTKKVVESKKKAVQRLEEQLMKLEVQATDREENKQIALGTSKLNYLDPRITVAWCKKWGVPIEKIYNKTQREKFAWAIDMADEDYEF

HL-60 [4] = test: Cell cycle arrest in human HL60 cells assessed as accumulation at G2/M phase at 5 uM incubated for 72 hrs by flow cytometry (reference value: 12.68 +/- 3.21%); type: functional
HL-60 [5] = test: Cell cycle arrest in human HL60 cells assessed as accumulation at G2/M phase at 5 uM incubated for 24 hrs by flow cytometry (reference value: 19.62 +/- 0.96%); type: functional
HL-60 [6] = test: Cell cycle arrest in human HL60 cells assessed as accumulation at S phase at 25 uM incubated for 72 hrs by flow cytometry (reference value: 40.30 +/- 3.15%); type: functional
HL-60 [7] = test: Cell cycle arrest in human HL60 cells assessed as accumulation at S phase at 15 uM incubated for 72 hrs by flow cytometry (reference value: 40.30 +/- 3.15%); type: functional
HL-60 [8] = test: Cell cycle arrest in human HL60 cells assessed as accumulation at G2/M phase at 15 uM incubated for 24 hrs by flow cytometry (reference value: 19.62 +/- 0.96%); type: functional
Nucleic Acid [9] = test: Binding affinity to calf thymus DNA increase in DNA viscosity at 12 to 60 uM by viscosimetric titration assay; type: nucleic-acid assay; settings: Bos taurus
How it was run: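 Relative viscosity of ctDNA (3.11 × 10^-8 M) with compound at 12–60 × 10^-6 M was measured by automated microviscometry in a 1.6 mm capillary at 25 °C, in 10 mM Tris, pH 7.4. Solution density was also measured.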

HL-60 [10] = test: Cell cycle arrest in human HL60 cells assessed as accumulation at S phase at 5 uM incubated for 24 hrs by flow cytometry (reference value: 44.41 +/- 0.77%); type: functional
HL-60 [11] = test: Antiproliferative activity against human HL60 cells assessed as cell number at 25 uM incubated for 48 hrs by Coulter counting method; type: functional
How it was run: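 HL-60 cells in RPMI with 10% heat-inactivated FCS, antibiotics and amphotericin, 37 °C, 5% CO2, seeded in 60 mm dishes. Compound added at 5, 15 or 25 µM for 24, 48 or 72 h. Absolute cell counts taken by Coulter counter and expressed as percentage of untreated control. Mean ± SD of at least three independent experiments; one-way ANOVA with Tukey test, p < 0.05.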

HL-60 [12] = test: Induction of caspase-3 activation in human HL60 cells at 5 to 25 uM incubated for 24 to 72 hrs by FACS assay; type: functional, cell-based
How it was run: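 HL-60 cells (RPMI with 10% heat-inactivated FCS, 37 °C, 5% CO2) were seeded in dishes and treated 24, 48 or 72 h. Cells were fixed and permeabilized 20 min on ice, then stained 30 min at RT with FITC anti-active caspase-3 antibody. Read-out was the percentage of positive cells by flow cytometry. Mean ± SD of at least three independent experiments; ANOVA with Tukey.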

HL-60 [13] = test: Cell cycle arrest in human HL60 cells assessed as accumulation at G1 phase at 25 uM incubated for 48 hrs by flow cytometry (reference value: 38.29 +/- 0.22%); type: functional
HL-60 [14] = test: Cell cycle arrest in human HL60 cells assessed as accumulation at G2/M phase at 25 uM incubated for 72 hrs by flow cytometry (reference value: 12.68 +/- 3.21%); type: functional
HL-60 [15] = test: Cell cycle arrest in human HL60 cells assessed as accumulation at S phase at 5 uM incubated for 48 hrs by flow cytometry (reference value: 45.29 +/- 1.23%); type: functional
HL-60 [16] = test: Cell cycle arrest in human HL60 cells assessed as accumulation at G1 phase at 25 uM incubated for 24 hrs by flow cytometry (reference value: 35.96 +/- 1.63%); type: functional
[17] = target: T1, DNA topoisomerase 1 (Homo sapiens); test: Inhibition of human topoisomerase 1 assessed as reduction in pBR322 DNA relaxation of relaxation at 5 uM by DNA unwinding assay
HL-60 [18] = test: Cell cycle arrest in human HL60 cells assessed as accumulation at S phase at 15 uM incubated for 48 hrs by flow cytometry (reference value: 45.29 +/- 1.23%); type: functional
HL-60 [19] = test: Cell cycle arrest in human HL60 cells assessed as accumulation at S phase at 25 uM incubated for 24 hrs by flow cytometry (reference value: 44.41 +/- 0.77%); type: functional
HL-60 [20] = test: Cell cycle arrest in human HL60 cells assessed as accumulation at S phase at 5 uM incubated for 72 hrs by flow cytometry (reference value: 40.30 +/- 3.15%); type: functional
Nucleic Acid [21] = test: Binding affinity to calf thymus DNA by spectrofluorimetric titration assay; type: nucleic-acid assay; settings: Bos taurus
How it was run: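 Fluorescence titration at 25 °C in 0.01 M Tris, pH 7.4. Compound (9.58 × 10^-6 M) was titrated with ctDNA from 0 to 2.57 × 10^-4 M bp, excited at 384 nm, and emission recorded from 400 to 600 nm. K and n were obtained from McGhee–von Hippel fits of Scatchard data.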

Topoisomerase 1 inhibition (active/inactive) [3] | Activity (Nucleic Acid [9]) | Activity [17] | Compound | Activity (HL-60 [1]) | Activity (HL-60 [2]) | Activity (HL-60 [4]) | Activity (HL-60 [5]) | Activity (HL-60 [6]) | Activity (HL-60 [7]) | Activity (HL-60 [8]) | Activity (HL-60 [10]) | Activity (HL-60 [11]) [%] | Activity (HL-60 [12]) | Activity (HL-60 [13]) | Activity (HL-60 [14]) | Activity (HL-60 [15]) | Activity (HL-60 [16]) | Activity (HL-60 [18]) | Activity (HL-60 [19]) | Activity (HL-60 [20]) | further results
Active | Active | Active | CCNC(=N)Nc1ccc2cc3ccc(NC(=N)NCC)cc3nc2c1.Cl.Cl.O | inactive | inactive | inactive | inactive | inactive | inactive | inactive | inactive | 86.85 | inactive | inactive | inactive | inactive | inactive | inactive | inactive | inactive | K (Nucleic Acid [21]): 5.26 ×10⁵ /M
Active | Active | Active | CCCCCCNC(=N)Nc1ccc2cc3ccc(NC(=N)NCCCCCC)cc3nc2c1.Cl.Cl.O | 45.1% | 27.77% | 7.47% | 16.37% | 22.5% | 23.84% | 11.65% | 47.31% | 40.67 | Active | 65.72% | 3.91% | 43.54% | 51.52% | 27.52% | 38.11% | 43.6% | K (Nucleic Acid [21]): 1.25 ×10⁵ /M
